# Screening results deposited in PubChem by Broad Institute.
# Rows were chosen to be rich in hits. Some 4% of all compounds tested hit in one or more screens of this group.
# FN deposition inh: inhibitors of fibronectin matrix deposition, primary screen, AH1F cells, Alexa488-fibronectin fluorescence, plate reader; AH1F fibroblasts, overnight; inhibition, % at 12.6 µM; 350,000 compounds, 0.086% hits;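 active = mean inhibition across replicates of 30% or more, regardless of how many single replicates reach that level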
#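 Assay system: AH1F fibroblasts / Quantity: 10000 cells per well / Medium: DMEM plus 2% serum, read in PBS / Reagent: labelled fibronectin 24 nM / Dosing: single dose, pinned / Times: 1 h cell attachment, overnight exposure to compound and label / Signal: fluorescence, ex 485 nm, em 525 nm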
# C2C12 statin: suppressors of statin myotoxicity in C2C12 myotubes, primary screen, cell-based, single point, plate reader | C2C12 myotubes + simvastatin, ATP luminescence, 48 h; scaled: DMSO 0, geranylgeraniol control 100 | rescue of ATP level, % at 7.49 µM | 330,000 compounds, 0.78% hits;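 active = mean ATP rescue above about 67%, or every replicate alone reaching that limit, limit read from the data, passing the limit was not always enough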;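 note: myotubes were challenged with 10 µM simvastatin during compound exposure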
# FGF22 binding: binders of human FGF22 protein, primary screen, FGF22 synaptogenesis inhibitor project, biophysical, thermal shift, single point | activity (Tm shift, normalised), % at 9.99 µM | 340,000 compounds, 1.5% hits | recombinant FGF22 thermal shift, SYPRO orange fluorescence; percent of sucrose octasulfate shift, DMSO zero;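 active = mean Tm shift, scaled 0 neutral to 100 positive control, at about 1.3% or above, every replicate too, limit read from the data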
# Target sequence (Q9HCT0 whole entry, looked up): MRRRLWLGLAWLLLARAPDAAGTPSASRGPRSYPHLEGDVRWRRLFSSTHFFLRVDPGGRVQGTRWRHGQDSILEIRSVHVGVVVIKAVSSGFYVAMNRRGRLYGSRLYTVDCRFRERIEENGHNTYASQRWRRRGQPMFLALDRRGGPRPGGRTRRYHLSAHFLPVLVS
# SIRT5 block: SIRT5 desuccinylase inhibitors, primary screen, biochemical, fluorescence imaging, single point, set 5 | AID 652115, 2013 | inhibition, % at 15 µM | NAD-dependent protein deacylase sirtuin-5, mitochondrial (Homo sapiens), Q9NXA8 | 330,000 compounds, 1.1% hits | Purified SirT5, succinyl-peptide AMC, trypsin-coupled fluorescence; in the data active = inhibition above about 15%
# Target sequence (Q9NXA8 whole entry, looked up): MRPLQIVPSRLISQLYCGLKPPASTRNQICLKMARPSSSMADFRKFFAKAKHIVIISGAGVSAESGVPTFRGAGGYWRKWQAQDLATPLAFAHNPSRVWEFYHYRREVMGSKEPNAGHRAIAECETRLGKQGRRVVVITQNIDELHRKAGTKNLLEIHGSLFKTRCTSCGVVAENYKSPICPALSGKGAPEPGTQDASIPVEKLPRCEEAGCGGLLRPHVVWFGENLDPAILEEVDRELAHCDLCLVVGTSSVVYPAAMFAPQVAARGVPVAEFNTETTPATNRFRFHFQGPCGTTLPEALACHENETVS
# E-selectin induc: E-selectin induction in HUVECs, primary screen, imaging, HUVEC, immunofluorescence imaging, single point | P16581 | normalized: neutral wells 0, TNF-alpha wells 100 | activation, % at 7.58 µM | 260,000 compounds, 0.37% hits | AID 686992, 2013;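 active = mean E-selectin-positive cell signal at least 10% of the positive control, reached in at least 60% of replicates, without over 20% cell loss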
#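 System: HUVEC, human umbilical vein endothelial cells; quantity: 3,000 cells/well; buffer or medium: EGM-2 medium, gelatin-coated wells; dosing: single-point compound dose; detection: immunofluorescence imaging; evaluation: % PE-positive cells; benchmarks: TNF-alpha, DMSO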
# rRNA inh HTS: reduced GFP signal of wild-type E. coli, primary screen, bacterial rRNA inhibitor project, GFP/RFP fluorescence, OD600, single point | E. coli WT GFP vs humanized-ribosome RFP mutants, 24 h; active compounds read low; DMSO median 0, no signal -100 | GFP signal change (wild-type ribosome), % (test concentration not listed) | 350,000 compounds, 1.6% hits | AID 720706, 2013;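 active = significant combined selectivity score with lowered wild-type GFP, culture density cut under 30%, mutant RFP and density less affected; inactive = any of these conditions unmet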
# A number is an active result; - = inactive; . = no result given.
SMILES,FN deposition inh,C2C12 statin,FGF22 binding,SIRT5 block,E-selectin induc,rRNA inh HTS
O=S(=O)(NCC[C@@H]1CC[C@H](NS(=O)(=O)c2ccccc2Cl)[C@H](CO)O1)c1ccc(F)cc1,.,-,-,-,-,-
Cn1c(-c2sc3cc(C(F)(F)F)cnc3c2-c2ccccn2)n[nH]c1=S,-,.,-,-,.,-
C/C(=N\NC(=O)c1ccncc1)c1cc2ccccc2o1,-,.,-,-,.,.
O=C1CN(Cc2ccc(F)cc2)C[C@@H]2[C@@H](c3ccc(-c4ccccc4F)cc3)[C@H](CO)N12,.,.,.,-,-,-
COc1ccc(C)cc1NCc1cc(=O)oc2cc(-c3ccccc3)c(O)cc12,-,-,.,.,.,.
CC[C@]12c3[nH]c4ccccc4c3CCN1C(=O)C(CC(=O)NC/C=C(\C)CCC=C(C)C)C[C@@H]2C(=O)N1CCN(C(=O)c2ccco2)CC1 (stereo not given in full),.,-,-,16.3,-,-
O=C(/C=C/c1ccccc1)N(Cc1cccc(Cl)c1)C1CCS(=O)(=O)C1 (stereo not given),-,-,-,-,-,-35
COCCCN1C(=O)C(CC(=O)NC(c2ccccc2)c2ccccc2)CC(C(=O)N2CCOCC2)=C1C (stereo not given),-,-,-,29,-,-
C[C@@H]1CCCCO[C@H](CN(C)Cc2ccc(C(F)(F)F)cc2)[C@H](C)CN([C@H](C)CO)C(=O)c2cc(NC(=O)Cc3ccccc3)ccc2O1,-,134,-,.,-,-
C=CCn1c(SCC(=O)Nc2nc3ccccc3s2)nc(O)c(CC)c1=O,-,.,-,-,33,-27
CCCCCCCSc1ncnc2[nH]ncc12,-,-,-,.,-,.
COc1ccc(C2C(C(=O)c3cccs3)=C(O)C(=O)N2c2cccc(C)n2)cc1 (stereo not given),-,.,-,-,-,-18
CCOC(=O)c1c(NC(=O)CSc2nnc(-c3ccccc3)n2CC)sc(C(C)=O)c1C,.,-,.,.,.,-37
COc1ccc(NC(=O)Nc2cccc3c2O[C@H](CN(C)S(=O)(=O)c2ccc(OC)cc2)[C@H](C)CN([C@H](C)CO)C3=O)cc1,.,-,-,-,-,-
COc1ccccc1-c1ccc(SCc2cccc(F)c2)nn1,-,.,-,-,-,-29.5
CC(C)CC#Cc1ccc([C@H]2[C@@H](CO)N3C(=O)CN(C(=O)c4cccc(F)c4)C[C@@H]23)cc1,-,.,-,-,-,-
COc1cccc(NC(=S)NC(=O)c2cncc(Br)c2)c1,-,-,-,-,-,-24.3
NC(N)=N/N=C/c1ccccc1Cl,-,-,-,18.1,-,-
COc1cc(C(=O)O/N=C2\C=CC(=O)C=C2C)cc(OC)c1OC,-,.,43,-,.,-
Cc1c(N)cc(S(=O)(=O)O)cc1NC(=O)c1cccc([N+](=O)[O-])c1,-,-,-,28,-,-
Cc1cccc(NC(=O)/C(C#N)=C/c2ccccc2Cl)n1,-,-,-,-,.,-22
Fc1cccc(C2NC(=S)NC3=C2N2CCC3CC2)c1 (stereo not given),-,-,.,20.7,-,-
Cc1ccc(S(=O)(=O)Nc2cc(C)c(O)c(Sc3n[nH]c(C)n3)c2)cc1,-,-,-,-,.,-43
CC(C)NC(=O)Nc1ccc2c(c1)CC(=O)N([C@H](C)CO)C[C@@H](C)[C@H](CN(C)Cc1ccc(C(=O)O)cc1)O2,.,-,-,-,-,-
CC(NC(=O)COC(=O)C12CC3CC(CC(O)(C3)C1)C2)c1ccccc1 (stereo not given),-,.,43,.,-,-
SMILES,FN deposition inh,C2C12 statin,FGF22 binding,SIRT5 block,E-selectin induc,rRNA inh HTS
O=C(Nc1ccccc1C(F)(F)F)c1ccsc1,.,-,-,-,.,-
COCC(C)n1c(SCC(=O)Nc2cc(C)on2)nc2ccccc2c1=O (stereo not given),-,-,.,-,-,-
O=C(CCN1C(=O)/C(=C/c2cccs2)SC1=S)Nc1ccc(C(=O)O)c(O)c1,-,-,-,16.0,.,-
C[C@@H]1CCCCO[C@H](CN(C)S(=O)(=O)c2ccc(Cl)cc2)[C@@H](C)CN([C@@H](C)CO)C(=O)c2cc(N(C)C)ccc2O1,.,-,.,.,-,-
C[C@H]1CN([C@@H](C)CO)S(=O)(=O)c2ccc(C3=CCCC3)cc2O[C@@H]1CN(C)Cc1ccccc1F,-,-,-,-,-,-
N#C[C@H]1[C@@H](c2ccccc2-c2ccccc2)[C@@H](CO)N1C(=O)Cc1ccncc1,-,.,-,-,-,-
Cc1ccc(Cn2c(O)c(N=O)c3ccccc32)cc1,.,-,-,-,.,-
C[C@H](CO)N1C[C@H](C)[C@H](CN(C)C(=O)Nc2ccc3c(c2)OCO3)Oc2ccc(NS(=O)(=O)c3ccc(Cl)cc3)cc2C1=O,.,-,-,-,-,-
CCOC(=O)C1(CCc2ccccc2)CCN(C(=O)CCc2cnn(C)c2)CC1,-,-,44.2,-,.,-
CC(C)NC(=O)N(C)C[C@H]1Oc2c(NC(=O)Nc3ccc(C(F)(F)F)cc3)cccc2C(=O)N([C@@H](C)CO)C[C@@H]1C,.,-,-,-,.,-
C[C@H](CO)N1C[C@H](C)[C@@H](CN(C)S(=O)(=O)c2ccc(F)cc2)Oc2cc(-c3cccc(F)c3)ccc2S1(=O)=O,-,-,-,16.7,-,-
Nc1ccccc1N=Cc1ccc(-c2cccc(Cl)c2)o1,-,-,-,-,.,-26
CC1(C)CC[C@]2(C(=O)O)CC[C@]3(C)C(=CC[C@@H]4[C@@]5(C)CC[C@H](O[C@@H]6O[C@H](C(=O)O)[C@@H](O)[C@H](O[C@@H]7OC[C@H](O)[C@H](O)[C@H]7O)[C@H]6O)C(C)(C)[C@@H]5CC[C@]43C)[C@@H]2C1,51,-,-,.,-,-
CN(C)c1ccc(CNc2nc(-c3ccccc3)nn2S(C)(=O)=O)cc1,-,-,-,-,.,-23.5
CSc1ccccc1NC(=O)COC(=O)CCC(=O)c1ccc(F)cc1,-,-,-,20,-,-
CC[n+]1c(-c2ccc(C)cc2)csc1Nc1c(C)n(C)n(-c2ccccc2)c1=O,-,-,-,-,-,-
CC(C)CC#Cc1ccc2c(c1)O[C@H](CN(C)C(=O)Nc1ccccc1F)[C@H](C)CN([C@H](C)CO)S2(=O)=O,-,-,-,17.7,-,-
COc1ccc(NC(=S)NCC2CCCO2)c(OC)c1 (stereo not given),-,91.0,.,.,.,.
C[C@H]1CN([C@@H](C)CO)C(=O)Cc2cc(NC(=O)C3CCCCC3)ccc2O[C@@H]1CN(C)C(=O)Nc1ccccc1,.,-,-,-,-,-
Cc1ccc(S(=O)(=O)N2CCN(C(=O)COC(=O)c3ncc(Cl)c(Cl)c3Cl)CC2)c(C)c1,-,-,-,-,.,-22.8
COc1ccc(-c2cc(C(=O)OCC(=O)c3ccc(C)c([N+](=O)[O-])c3)c3ccccc3n2)cc1,-,.,.,.,.,.
